High-throughput results deposited in PubChem by several laboratories.
ARFGAP1 inh – rat ARFGAP1 inhibition; inhibition, % at 16.5 µM; AID 651572; actives 0.26% (n = 360,000); Arfgap1-stimulated ARF1 GTP hydrolysis, GDP FP detection; Q62848;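 active means inhibition above a per-plate limit, mean inhibition of low control wells plus 3 SD, cut at about 25% in these data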;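 further: 0% = DMSO wells with enzyme and 100% = wells lacking Arfgap1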
Target sequence (Q62848 1-136 limits assumed): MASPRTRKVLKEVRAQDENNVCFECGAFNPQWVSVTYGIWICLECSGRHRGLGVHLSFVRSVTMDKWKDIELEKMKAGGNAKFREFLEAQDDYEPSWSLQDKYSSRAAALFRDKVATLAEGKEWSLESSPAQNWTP
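Replicates: Single well per compound | Assay system: Truncated rat Arfgap1 GAP domain | Control set: No-Arfgap1 wells (100%) versus DMSO full-reaction wells (0%) | Times: Enzyme reaction 120 min at 25 °C after 20 min preincubation | Reagent: Human ARF1(Δ1-17)-GTP substrate | Measured by: Tracer-displacement fluorescence polarization with EDTA stop, 620/688 nm | Measure: Percent inhibition of Arfgap1-stimulated GTP hydrolysis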
Exocytosis inh – lytic granule exocytosis inhibition | TALL-104 LAMP-1 surface exposure, flow cytometry; cells stimulated with thapsigargin and PMA | inhibition, % at 10 µM | actives 0.66% (n = 360,000) | AID 651702;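 active means inhibition above about 55%, limit read from the data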
ASAP1 inh – ASAP1 ArfGAP inhibition; Q9ULH1; ASAP1-stimulated ARF1 GTP hydrolysis, GDP FP detection; inhibition, % at 16.5 µM; actives 0.19% (n = 360,000); in the data active means inhibition above about 25%;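 further: 0% = vehicle with enzyme and substrate and 100% = no enzyme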
Target sequence (Q9ULH1 325-724 limits assumed): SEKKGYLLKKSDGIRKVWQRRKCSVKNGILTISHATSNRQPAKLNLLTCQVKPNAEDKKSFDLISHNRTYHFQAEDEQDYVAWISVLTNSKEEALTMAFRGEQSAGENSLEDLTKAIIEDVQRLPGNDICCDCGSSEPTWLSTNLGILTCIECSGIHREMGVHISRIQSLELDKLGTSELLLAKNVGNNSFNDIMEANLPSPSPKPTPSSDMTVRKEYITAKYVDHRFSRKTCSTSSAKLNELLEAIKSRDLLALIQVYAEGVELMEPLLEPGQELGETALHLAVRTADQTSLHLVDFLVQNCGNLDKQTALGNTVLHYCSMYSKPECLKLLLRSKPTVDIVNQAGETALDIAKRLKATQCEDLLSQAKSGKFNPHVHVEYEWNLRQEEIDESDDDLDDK
V-ATPase pHluor – yeast V-ATPase proton transport regulation by pHLuorin | S. cerevisiae, pHLuorin cytosolic pH fluorescence | response, % at 10 µM | actives 0.37% (n = 350,000) | AID 504577; in the data active means response mostly above about 7.3%, no sharp cut-off; inactive means mostly below about 5.4%; further: actives read high
CendR NRP1 mod – modulators of CendR peptide binding to human neuropilin-1. FAM-RPARPAR peptide binding to NRP-1, fluorescence polarization. inhibition, % at 25 µM. actives 0.85% (n = 360,000);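 active means inhibition or corrected inhibition above about 18%, plus a signal ratio from 0.5 to 1.5, limit read from the data, passing the limit was not always enough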
Active calls of the source: *; x = no result shown. Hits are enriched below; roughly 2.2% of the tested compounds scored in any of these assays.

SMILES | ARFGAP1 inh | Exocytosis inh | ASAP1 inh | V-ATPase pHluor | CendR NRP1 mod
C[C@]12C(=O)N(c3ccc(F)cc3)C(=O)N1[C@@H]1c3ccccc3OC[C@@H]1[C@H]2c1ccccc1 | 3.5 | 14.5 | -4.2 | -4.7 | 3.3
O=Cc1ccc(/C=C2\c3ccccc3C(=O)N2c2ccccc2)o1 | -4.0 | x | 10.9 | x | x
C[C@H](CO)N1C[C@H](C)[C@@H](CN(C)C(=O)Nc2ccc(C(C)(C)C)cc2)OCc2cn(nn2)CCCC1=O | 1.4 | x | -15.2 | x | x
C=CCn1c(NC(=O)c2ccccc2)nc2ccccc21 | -8.6 | 0.6 | -6.6 | 4.9 | 26.3*
COc1ccc(-c2cc(C#N)nc(N3CCNCC3)n2)cc1 | 75.3* | 1.3 | 53.5* | 0.4 | -3.0
COC(=O)c1c(NC(=O)CN(c2ccccc2)S(C)(=O)=O)sc2c1CCCC2 | 4.6 | 3.3 | 4.5 | -2.0 | 27.0*
NC(=O)c1c(N)[nH]c(C(=O)c2ccccc2)c1-c1ccc2ccccc2c1 | -3.3 | x | -12.0 | x | x
COc1ccc(NS(=O)(=O)c2cc(NC(=O)C3=NN(c4ccccc4)C(=O)CC3)ccc2OC)cc1 | 8.0 | 0.1 | 1.2 | -0.8 | 27.4*
COc1ccc(-c2csc(N(CCCN(C)C)C(=O)c3ccc(C)cc3)n2)cc1 | -15.1 | 34.7 | 7.6 | -3.3 | -0.5
O=C(NCCc1ccccc1)c1ccc(Br)o1 | -4.6 | -1.6 | 3.0 | -0.8 | 24.0*
COc1cc(C=c2c3ccccc3n3c2cc(-c2ccccc2)[n+]3C)cc(OC)c1OC | 21.2 | 19.0 | 14.1 | -0.5 | -36.7
COC(=O)C1=C(C)N(CCCC(=O)O)C(=O)NC1c1ccc(-c2ccccc2)cc1 (configuration not stated) | -0.9 | -10.4 | 10.8 | -2.5 | 29.9*
COCCNC(=O)C1CCCN(Cc2cccc(Cl)c2)CC1 (configuration not stated) | x | 2.2 | x | x | -9.6
O=C(NCCC1CCCCN1S(=O)(=O)c1ccccc1)C(=O)Nc1ccc(F)cc1 (configuration not stated) | 12.6 | 0.3 | -5.2 | -2.9 | 1.3
COc1ccc(COc2cc(-c3cccc(OC)c3)nc3ccc(NC(C)=O)cc23)cc1 | 4.2 | 25.1 | 0.2 | 4.4 | 27.3*
O=C(C(=O)N1CCC(CNS(=O)(=O)c2ccc3ccccc3c2)CC1)c1cc2ccccc2o1 | 0.4 | x | 11.8 | x | x
CCOC(=O)C1CCN(C(=S)Nc2cc(C)ccc2C)CC1 | -0.3 | -1.5 | 6.6 | 21.8* | -4.3
CCOC(=O)c1c(CN(CC)CC)n(-c2ccccc2)c2ccc(O)cc12 | 7.5 | 15.1 | -2.6 | 4.3 | -5.8
COc1cc(C(=S)N2CCC(Cc3ccccc3)CC2)ccc1OCC(N)=O | 4.2 | -0.6 | 5.2 | 4.0 | -6.6
O=C(c1ccccc1CCc1ccccc1)N1CCCC1 | -13.9 | -1.1 | 3.0 | 40.2* | 3.5
C[C@H]1NC(=O)[C@@]2(C)[C@@H](c3ccccc3)[C@H]3COc4ccccc4[C@@H]3N2C1=O | -5.0 | 0.1 | -4.9 | 0.5 | 25.4*
CCCCN(C)S(=O)(=O)c1ccc(C(=O)Nc2nnc(C3=COCCO3)o2)cc1 | 0.3 | 1.0 | -9.6 | -0.7 | 29.5*
CCOC1=C2[C@@H](CN(S(=O)(=O)c3ccccc3C)[C@H]2c2ccc(Cl)cc2)[C@H]2C(=O)N(c3ccccc3)C(=O)[C@H]2C1 | 0.5 | 1.3 | -4.0 | x | 22.2*
O=C(Nc1ccc(C(F)(F)F)cc1)c1cc(S(=O)(=O)NCC2COc3ccccc3O2)ccc1F (configuration not stated) | 18.3 | 14.5 | 12.5 | 4.4 | 82.4*
N#Cc1c(-c2ccccc2)[nH]c(=O)[nH]c1=O | -2.0 | 1.5 | -19.1 | -0.5 | 27.4*
SMILES | ARFGAP1 inh | Exocytosis inh | ASAP1 inh | V-ATPase pHluor | CendR NRP1 mod
CCC(=O)Nc1cccc(NC(=O)c2ccc(C)cc2Cl)c1 | 6.1 | -1.8 | -7.9 | 16.5* | -9.3
O=C(N[C@H](C(=O)N1CCC[C@H]1C(=O)NCc1ccccc1)c1ccccc1)c1ccc(Cl)cc1Cl | 0.1 | x | 0.4 | x | x
CCOC(=O)C1=C(C)N(C)C(=O)NC1c1cc2c(cc1Br)OCO2 (configuration not stated) | 11.7 | 0.4 | 4.7 | -1.8 | 21.2*
COc1ccc(-n2c(-c3cc(-c4ccccc4)sc3N)n[nH]c2=S)cc1 | 8.7 | 90.9* | -5.1 | -2.5 | 3.5
OC(c1ccc(Cl)c(Cl)c1)c1ncc(-c2ccccc2C(F)(F)F)[nH]1 (configuration not stated) | 13.7 | 0.0 | 6.2 | x | 3.2
Cc1ccc(Nc2nc(N)nc(CCl)n2)cc1 | 4.2 | 51.4 | 9.9 | -6.7 | -2.1
Cc1cc(NC(=O)C(C)SCC(=O)OCc2c(Cl)cccc2Cl)no1 (configuration not stated) | 2.8 | -0.5 | 1.1 | 0.1 | 14.1
CN(C)CCCN(C(=O)/C=C/c1cccs1)c1nc2c(F)cccc2s1 | 0.7 | 56.8* | -4.2 | 1.8 | 6.8
O=C(NNS(=O)(=O)c1ccc(F)cc1)c1cc2ccccc2cc1O | 9.6 | -0.5 | -1.4 | -3.1 | 8.2
Cc1cccc2nc(-c3ccccc3)nc(N3CCC(O)(c4ccc(Cl)cc4)CC3)c12 | 10.3 | 1.5 | 3.0 | -5.3 | 30.9*
COc1ccc2[nH]c(=O)c(C(c3nnnn3CC3CCCO3)N3CCCCC3)cc2c1 (configuration not stated) | 2.4 | -4.0 | 6.4 | 0.6 | 25.5*
CCCC(=O)N1CCCC1(C)C(=O)Nc1ccc2c(c1)CCN2C(C)=O (configuration not stated) | -9.2 | 4.1 | -1.7 | x | 4.8
CCOC(=O)c1cnc2c(ccc3ccccc32)c1NCCO | -4.1 | 50.6 | -10.7 | 5.4 | -12.6
Cc1c(N=C2C=CC(=O)c3ccccc32)c(=O)n(-c2ccccc2)n1C | 4.8 | 95.2* | 7.1 | 1.9 | 37.7*
O=[N+]([O-])c1ccc(Nc2nc(NC3CCCCC3)nc(N3CCCC3)n2)cc1 | -6.7 | 78.2* | 12.2 | -2.0 | 39.2*
C[C@@H]1CN(c2ccc(N3CCNC[C@@H]3C)cc2C#N)C[C@H](C)O1 | -8.6 | x | 5.8 | x | x
C[C@H]1NC(=O)[C@]2(C)[C@@H](c3ccccc3)[C@H]3COc4ccccc4[C@@H]3N2C1=O | -6.2 | -4.4 | -2.4 | 2.8 | -4.3
O=C(NNS(=O)(=O)c1ccccc1[N+](=O)[O-])c1cc2ccccc2cc1O | 12.3 | -4.9 | -9.1 | -3.6 | 23.3*
CC1(C(=O)NS(=O)(=O)c2ccccc2Cl)CCN1C(=O)C1(c2ccc(Cl)cc2)CCC1 (configuration not stated) | 4.9 | -3.1 | -7.3 | x | -9.4
CCOc1cccc(-c2nn(-c3ccccc3)cc2/C=C(/C#N)C(=O)NCCCn2ccnc2)c1 | 8.2 | 68.1* | 5.7 | 1.0 | -11.7
O=C(NNC(=O)c1ccccc1Cl)c1ccccc1Cl | -10.8 | -12.4 | -0.4 | 1.3 | 15.1
O=C(NNC(=O)c1ccccc1Cl)c1cccnc1 | -4.3 | 6.1 | 5.5 | 5.5 | 22.8*
CN(C)Cc1cc(C(F)(F)F)ccc1C(O)(c1ccccc1)c1ccccc1 | 11.0 | 16.8 | 11.5 | -1.8 | 21.1*
CCN(CC)S(=O)(=O)N1CCC(C(=O)NCCC2=CCCCC2)CC1 | 7.0 | 1.7 | -7.5 | 1.1 | 27.1*
CC(C)c1[nH]nc2c1C(c1ccccc1)N(Cc1ccccc1)C2=O (configuration not stated) | -8.6 | x | -1.9 | x | x
C#CCOCCOCCOCCNc1nc(N2CCN(C(=O)[C@H]([C@@H](C)O)n3cc(CCCCN)nn3)CC2)nc(N2CCN(C(=O)[C@H](Cc3ccc(O)cc3)n3cc(CCO)nn3)CC2)n1 | 4.0 | 13.9 | 0.4 | -0.6 | 22.2*
O=C(c1cccs1)c1ccc(-c2cccs2)s1 | 10.9 | 3.5 | 8.1 | -1.2 | -21.0
